ChEMBL document CHEMBL1135402, “New serotonin 5-HT(2A), 5-HT(2B), and 5-HT(2C) receptor antagonists: synthesis, pharmacology, 3D-QSAR, and molecular modeling of (aminoalkyl)benzo and heterocycloalkanones” (J Med Chem, 2002)

Experiments:
[1] = target: T1, 5-hydroxytryptamine receptor 2A (Rattus norvegicus, UniProt P14842); assay: Negative log concentration of antagonist on 5-hydroxytryptamine 2A receptor in rat thoracic aorta; type: functional, tissue-based; conditions: read-out: pA2 (converted)
[2] = target: Serotonin receptor 2a and 2c (5HT2A and 5HT2C) (Rattus norvegicus) (UniProt P08909+P14842); assay: Selectivity ratio towards Ki of 5-hydroxytryptamine 2A receptor to 5-hydroxytryptamine 2C receptor; type: protein assay
[3] = target: T1, 5-hydroxytryptamine receptor 2A; assay: Inhibitory constant on 5-hydroxytryptamine 2A receptor of Rat frontal cortex; type: tissue-based
[4] = target: T2, 5-hydroxytryptamine receptor 2C (Homo sapiens, UniProt P28335); assay: Inhibitory constant on human 5-hydroxytryptamine 2C receptor transfected in to HeLa cells; type: cell-based
T2 sequence (P28335 whole entry): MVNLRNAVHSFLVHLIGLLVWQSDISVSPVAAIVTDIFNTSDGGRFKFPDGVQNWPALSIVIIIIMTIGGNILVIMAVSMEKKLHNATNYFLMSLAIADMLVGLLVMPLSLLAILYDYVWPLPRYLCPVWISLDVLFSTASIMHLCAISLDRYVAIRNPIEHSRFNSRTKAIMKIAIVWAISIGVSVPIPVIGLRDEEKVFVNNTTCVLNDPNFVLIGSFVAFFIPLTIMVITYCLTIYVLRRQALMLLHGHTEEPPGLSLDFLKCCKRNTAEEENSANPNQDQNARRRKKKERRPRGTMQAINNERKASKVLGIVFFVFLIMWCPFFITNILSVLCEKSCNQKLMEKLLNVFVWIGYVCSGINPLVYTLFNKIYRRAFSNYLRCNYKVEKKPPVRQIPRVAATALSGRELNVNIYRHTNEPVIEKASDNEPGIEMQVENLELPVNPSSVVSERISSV
Summary of the method: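 HeLa cells stably expressing cloned human 5-HT2C, grown 24 h in dialyzed FCS; membranes as for human 5-HT2A. [3H]mesulergine (2 nM final) competition, nonspecific with 1 μM mianserine, 1 h at room temperature; GF/B filtration, scintillation counting. Ki via Cheng–Prusoff.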

[5] = target: 5-hydroxytryptamine receptor 2A (Homo sapiens, UniProt P28223); assay: Inhibitory constant for human 5-hydroxytryptamine 2A receptor transfected in to CHO cells; type: cell-based
Summary of the method: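 CHO cells stably expressing cloned human 5-HT2A, grown 24 h in dialyzed FCS before harvest; membranes in 50 mM Tris-HCl pH 7.5. […] Ki from IC50 by Cheng–Prusoff.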

[6] = target: 5-hydroxytryptamine receptor 2C (Bos taurus); assay: Inhibitory constant was determined on 5-hydroxytryptamine 2C receptor of Bovine choroid plexus
[7] = target: T3, 5-hydroxytryptamine receptor 2B (Rattus norvegicus, UniProt P30994); assay: Antagonistic activity on 5-hydroxytryptamine 2B receptor of Rat stomach fundus;ND is not determined; type: functional, tissue-based; conditions: read-out: pA2 (converted)
Summary of the method: (§1)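 Rat stomach fundus strips equilibrated 1 h under 1 g load; isometric contractions to cumulative 5-HT (0.01 nM–10 μM) in organ bath. Control curves, then antagonist preincubated before test curve; pA2 from EC50 shift at one antagonist concentration, […].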

[8] = target: T3, 5-hydroxytryptamine receptor 2B; assay: Negative log concentration of antagonistic compound was determined on 5-hydroxytryptamine 2B receptor of Rat stomach fundus; type: functional, tissue-based; conditions: read-out: pA2 (converted); summary of the method: as §1
[9] = target: T1, 5-hydroxytryptamine receptor 2A; assay: Negative log concentration of antagonistic compound was determined on 5-hydroxytryptamine 2A receptor of Rat thoracic aorta; type: functional, tissue-based; conditions: read-out: pA2 (converted)
Summary of the method: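 Denuded thoracic aorta rings (4 mm) from male Sprague–Dawley rats (250–350 g), 2 g tension in Krebs organ bath; isometric contraction. Sensitized with 10 μM 5-HT, then cumulative 5-HT curves (30 nM–100 μM) alternating with 60 min equilibration; two matching control runs, then antagonist added 20 min before end of equilibration. Single-concentration method: […].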

T1 sequence (P14842 whole entry): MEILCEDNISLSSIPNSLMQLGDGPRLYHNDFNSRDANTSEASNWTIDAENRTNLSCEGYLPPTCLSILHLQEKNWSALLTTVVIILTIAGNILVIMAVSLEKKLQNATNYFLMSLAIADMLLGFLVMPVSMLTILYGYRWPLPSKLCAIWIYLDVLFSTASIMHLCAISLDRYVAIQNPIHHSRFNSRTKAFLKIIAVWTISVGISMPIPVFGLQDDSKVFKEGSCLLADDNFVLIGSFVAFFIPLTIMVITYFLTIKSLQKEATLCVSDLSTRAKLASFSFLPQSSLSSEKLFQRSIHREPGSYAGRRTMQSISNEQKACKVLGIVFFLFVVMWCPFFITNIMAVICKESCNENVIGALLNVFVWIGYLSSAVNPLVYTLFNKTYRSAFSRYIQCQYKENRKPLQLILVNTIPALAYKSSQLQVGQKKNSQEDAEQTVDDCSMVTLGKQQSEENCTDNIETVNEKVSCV
Chain of Serotonin receptor 2a and 2c (5HT2A and 5HT2C) (Rattus norvegicus) (P08909 whole entry, looked up): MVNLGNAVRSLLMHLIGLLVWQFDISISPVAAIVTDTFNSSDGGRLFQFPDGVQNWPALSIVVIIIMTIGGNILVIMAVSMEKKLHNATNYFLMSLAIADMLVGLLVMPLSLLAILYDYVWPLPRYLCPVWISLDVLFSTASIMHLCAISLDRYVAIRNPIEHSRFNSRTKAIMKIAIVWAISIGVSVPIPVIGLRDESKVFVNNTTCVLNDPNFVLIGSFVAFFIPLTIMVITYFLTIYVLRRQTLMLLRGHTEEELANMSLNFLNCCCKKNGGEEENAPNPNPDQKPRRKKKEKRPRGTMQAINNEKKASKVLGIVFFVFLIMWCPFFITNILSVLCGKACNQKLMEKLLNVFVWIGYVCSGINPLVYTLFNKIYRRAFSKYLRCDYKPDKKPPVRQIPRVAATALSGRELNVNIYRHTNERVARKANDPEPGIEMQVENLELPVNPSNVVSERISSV
Chain of Serotonin receptor 2a and 2c (5HT2A and 5HT2C) (Rattus norvegicus) (P14842 whole entry, looked up): as the sequence (P14842 whole entry) above
Chain of 5-hydroxytryptamine receptor 2A (Homo sapiens, UniProt P28223) (P28223 whole entry): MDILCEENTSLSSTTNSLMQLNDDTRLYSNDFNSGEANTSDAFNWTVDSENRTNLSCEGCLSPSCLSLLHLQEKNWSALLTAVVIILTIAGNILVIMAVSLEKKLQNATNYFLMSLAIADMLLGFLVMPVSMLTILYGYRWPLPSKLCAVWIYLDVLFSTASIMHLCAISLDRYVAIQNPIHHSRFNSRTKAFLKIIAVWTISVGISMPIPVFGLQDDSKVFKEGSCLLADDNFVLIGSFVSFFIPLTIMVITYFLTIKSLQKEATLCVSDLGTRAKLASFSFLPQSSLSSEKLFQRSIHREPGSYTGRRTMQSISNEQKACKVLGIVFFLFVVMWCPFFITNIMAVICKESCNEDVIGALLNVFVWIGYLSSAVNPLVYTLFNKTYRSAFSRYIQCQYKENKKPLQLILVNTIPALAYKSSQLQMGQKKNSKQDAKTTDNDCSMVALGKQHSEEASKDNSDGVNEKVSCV
T3 sequence (P30994 whole entry): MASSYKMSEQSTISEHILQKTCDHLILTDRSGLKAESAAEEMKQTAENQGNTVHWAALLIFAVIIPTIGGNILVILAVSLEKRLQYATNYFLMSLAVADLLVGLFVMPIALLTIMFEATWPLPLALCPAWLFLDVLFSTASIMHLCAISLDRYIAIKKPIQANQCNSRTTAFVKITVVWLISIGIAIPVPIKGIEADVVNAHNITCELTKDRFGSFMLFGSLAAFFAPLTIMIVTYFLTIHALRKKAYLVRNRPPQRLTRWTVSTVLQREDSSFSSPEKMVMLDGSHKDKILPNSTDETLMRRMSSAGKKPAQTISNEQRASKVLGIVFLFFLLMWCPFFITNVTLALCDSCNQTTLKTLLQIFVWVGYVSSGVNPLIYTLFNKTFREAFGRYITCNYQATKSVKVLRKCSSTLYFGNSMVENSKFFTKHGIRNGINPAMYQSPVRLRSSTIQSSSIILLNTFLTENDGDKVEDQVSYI

SMILES | Kb [1] [nM] | Ratio [2] | Ki [3] [nM] | other results
O=C1CC(CN2CCC(C(=O)c3ccc(F)cc3)CC2)Cc2sccc21 (configuration not stated) | 15.1 | – | – | –
O=C(CCCN1CCN(CCC2CCc3ccccc3C2=O)CC1)c1ccc(F)cc1 (configuration not stated) | 44.7 | 46 | – | –
COc1ccccc1N1CCN(CC2CC(=O)c3ccccc3C2)CC1 (configuration not stated) | 331 | 5.5 | – | –
O=C(CCCN1CCN(CCC2Cc3sccc3C2=O)CC1)c1ccc(F)cc1 (configuration not stated) | 23.4 | – | – | –
COc1ccccc1N1CCN(CCC2Cc3ccccc3C2=O)CC1 (configuration not stated) | 158 | 1.5 | 195 | –
O=C1CC(CN2CCC(c3noc4cc(F)ccc34)CC2)Cc2occc21 (configuration not stated) | 11.2 | 2950 | – | Ki [4]: 3980 nM
O=C1c2ccoc2CCC1CCN1CCC(c2noc3cc(F)ccc23)CC1 (configuration not stated) | 0.562 | 65 | 1.07 | Ki [5]: 0.724 nM; Ki [4]: 34.7 nM
COc1ccccc1N1CCN(CCC2CCc3occc3C2=O)CC1 (configuration not stated) | 501 | 3 | 191 | –
COc1ccccc1N1CCN(CC2CC(=O)c3ccccc32)CC1 (configuration not stated) | 617 | – | – | –
COc1ccccc1N1CCN(CC2CC(=O)c3ccoc3C2)CC1 (configuration not stated) | – | 1 | > 10000 | –
O=C(CCCN1CCN(CCC2Cc3cc(F)ccc3C2=O)CC1)c1ccc(F)cc1 (configuration not stated) | – | 36 | 53.7 | –
O=C(CCCN1CCN(CC2CC(=O)c3ccsc3C2)CC1)c1ccc(F)cc1 (configuration not stated) | 16.2 | – | – | –
O=C(CCCN1CCN(CCC2Cc3ccccc3C2=O)CC1)c1ccc(F)cc1 (configuration not stated) | 50.1 | 50 | – | Ki [5]: 67.6 nM; Ki [4]: > 10000 nM
CCc1c(C)[nH]c2c1C(=O)CC(CN1CCN(CCCC(=O)c3ccc(F)cc3)CC1)C2 (configuration not stated) | – | 0.26 | 912 | –
O=C(CCCN1CCN(CC2CC(=O)c3ccccc3C2)CC1)c1ccc(F)cc1 (configuration not stated) | 53.7 | 1780 | – | Ki [5]: 115 nM
O=C1CC(CN2CCC(c3noc4cc(F)ccc34)CC2)Cc2sccc21 (racemic) [listing 1 of 2 here] | – | 44 | – | –
O=C(c1ccc(F)cc1)C1CCN(CCC2CCCc3ccccc3C2=O)CC1 (configuration not stated) | 178 | – | – | –
COc1ccccc1N1CCN(CC2CC(=O)c3ccsc3C2)CC1 (configuration not stated) | 1260 | – | – | –
O=C(c1ccc(F)cc1)C1CCN(CCC2Cc3ccccc3C2=O)CC1 (configuration not stated) | 7.59 | – | – | –
O=C(c1ccc(F)cc1)C1CCN(CCC2CCc3occc3C2=O)CC1 (configuration not stated) | 26.3 | 18 | 19.5 | –
COc1ccccc1N1CCN(CC2CC(=O)c3c([nH]c4ccccc34)C2)CC1 (configuration not stated) | – | 1.9 | – | –
O=C1CC(CN2CCN(c3ccccn3)CC2)c2ccccc21 (configuration not stated) | – | 0.027 | > 10000 | –
O=C(CCCCN1CCN(CC2CC(=O)c3ccoc3C2)CC1)c1ccc(F)cc1 (configuration not stated) | – | 25 | – | –
O=C1CC(CN2CCC(c3noc4cc(F)ccc34)CC2)Cc2sccc21 (racemic) [listing 2 of 2 here] | 0.741 | – | – | Log Ki [6]: -6.69
CCc1c(C)[nH]c2c1C(=O)CC(CN1CCN(c3ccccc3OC)CC1)C2 (configuration not stated) | – | 13 | – | –
O=C1CC(CN2CCC(C(=O)c3ccc(F)cc3)CC2)Cc2ccccc21 (configuration not stated) | 13.8 | – | – | –

SMILES | Kb [1] [nM] | Ratio [2] | Ki [3] [nM] | other results
O=C(c1ccc(F)cc1)C1CCN(CCC2CCc3ccccc3C2=O)CC1 (configuration not stated) | 33.9 | 29 | – | –
O=C1CC(CN2CCC(c3noc4cc(F)ccc34)CC2)Cc2ccccc21 (configuration not stated) | – | – | 2.69 | –
O=C(c1ccc(F)cc1)C1CCN(CCC2CCc3ccsc3C2=O)CC1 (configuration not stated) | – | 31 | – | Kb [7]: 331 nM
O=C(CCCN1CCN(CC2CC(=O)c3ccoc3C2)CC1)c1ccc(F)cc1 (configuration not stated) | – | 33 | – | –
O=C(c1ccc(F)cc1)C1CCN(CCC2CCc3sccc3C2=O)CC1 (configuration not stated) | 0.955 | – | – | –
COc1ccccc1N1CCN(CCC2CCc3sccc3C2=O)CC1 (configuration not stated) | 112 | – | – | –
O=C1c2sccc2CCC1CCN1CCC(c2noc3cc(F)ccc23)CC1 (configuration not stated) | – | 10 | – | –
O=C1c2ccoc2CCC1CCN1CCN(c2ccccn2)CC1 (configuration not stated) | 676 | 89 | 355 | –
O=C1c2ccsc2CCC1CCN1CCC(c2noc3cc(F)ccc23)CC1 (configuration not stated) | 0.135 | – | – | –
O=C1CC(CN2CCN(c3ccccc3)CC2)Cc2occc21 (configuration not stated) | – | 1440 | – | –
O=C1CC(CN2CCC(C(=O)c3ccc(F)cc3)CC2)Cc2occc21 (configuration not stated) | 52.5 | 616 | – | –
O=C1c2ccsc2CCC1CCN1CCN(c2ccccn2)CC1 (configuration not stated) | 490 | 9.8 | 174 | –
CCc1c(C)[nH]c2c1C(=O)CC(CN1CCC(C(=O)c3ccc(F)cc3)CC1)C2 (configuration not stated) | – | 4.1 | 8.71 | –
O=C1CC(CN2CCN(c3ncccn3)CC2)Cc2occc21 (configuration not stated) | – | 1 | > 10000 | Kb [8]: 977 nM
O=C1CC(CN2CCC(C(=O)c3ccc(F)cc3)CC2)Cc2[nH]c3ccccc3c21 (configuration not stated) | – | 65 | – | –
CCc1c(C)[nH]c2c1C(=O)C(CCN1CCN(c3ccccc3OC)CC1)CC2 (configuration not stated) | – | 2.5 | – | Kb [9]: 31.6 nM
O=C1CC(CN2CCC(C(=O)c3ccc(F)cc3)CC2)c2ccccc21 (configuration not stated) | 7.41 | – | – | –
O=C1CC(CN2CCC(c3noc4cc(F)ccc34)CC2)Cc2[nH]c3ccccc3c21 (configuration not stated) | – | 36 | – | Ki [5]: 1.17 nM; Ki [4]: 27.5 nM
O=C(CCCN1CCN(CCC2CCc3sccc3C2=O)CC1)c1ccc(F)cc1 (configuration not stated) | 148 | – | – | –
O=C(c1ccc(F)cc1)C1CCN(CCC2Cc3cc(F)ccc3C2=O)CC1 (configuration not stated) | 7.59 | 219 | – | –
O=C(c1ccc(F)cc1)C1CCN(CCC2Cc3sccc3C2=O)CC1 (configuration not stated) | 1.2 | – | – | –
O=C1CC(CN2CCC(c3noc4cc(F)ccc34)CC2)Cc2sccc21 (stereo in doubt; (-)18h) | – | – | 11.7 | –
O=C1CC(CN2CCC(c3noc4cc(F)ccc34)CC2)Cc2sccc21 (single isomer, unassigned; (+)) | – | – | 11.5 | –
COc1ccccc1N1CCN(CCC2CCc3ccccc3C2=O)CC1 (configuration not stated) | 191 | 5.8 | – | –
O=C(CCCN1CCN(CC2CC(=O)c3ccccc32)CC1)c1ccc(F)cc1 (configuration not stated) | 63.1 | – | – | –
CCc1c(C)[nH]c2c1C(=O)CC(CN1CCC(c3noc4cc(F)ccc34)CC1)C2 (configuration not stated) | – | 89 | 4.27 | –
